Converted amounts (≈) assume the structure as drawn.
Columns and labels:
Assay type in all cases: functional
Acinetobacter baumannii [1] = experiment: Antibacterial activity against colistin-resistant Acinetobacter baumannii ATCC 19606R exhibiting complete loss of lipopolysaccharide production by broth microdilution method
Procedure, shortened: (§1)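 Broth microdilution MIC in cation-adjusted Mueller-Hinton broth following the CLSI protocol, read in μg/ml. Strains were kept on Mueller-Hinton agar and cultured at 37°C. 19606R was selected directly on 10 μg/ml colistin and maintained with it. The pWH1266 or pAL840 transformants of 19606R were introduced by electroporation and selected on 100 μg/ml ampicillin.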

Acinetobacter baumannii [2] = experiment: Antibacterial activity against colistin-resistant Acinetobacter baumannii ATCC 19606R harboring empty plasmid pWH1266 by broth microdilution method; procedure, shortened: as §1
Acinetobacter baumannii [3] = experiment: Antibacterial activity against colistin-resistant Acinetobacter baumannii ATCC 19606R harboring pAL840 plasmid encoding intact lpxA gene by broth microdilution method; procedure, shortened: as §1
Acinetobacter baumannii [4] = experiment: Antibacterial activity against Acinetobacter baumannii ATCC 19606 by broth microdilution method; procedure, shortened: as §1

Row | Compound | MIC (Acinetobacter baumannii [1]) [µg/mL] | MIC (Acinetobacter baumannii [2]) [µg/mL] | MIC (Acinetobacter baumannii [3]) [µg/mL] | MIC (Acinetobacter baumannii [4]) [µg/mL]
1 | CO/N=C(\C(=O)N[C@@H]1C(=O)N2C(C(=O)[O-])=C(C[N+]3(C)CCCC3)CS[C@H]12)c1csc(N)n1 | 0.125 (≈ 0.26 µM) | 0.125 (≈ 0.26 µM) | 16 (≈ 33.3 µM) | 16 (≈ 33.3 µM)
2 | CC[C@H]1OC(=O)[C@H](C)[C@@H](O[C@H]2C[C@@](C)(OC)[C@@H](O)[C@H](C)O2)[C@H](C)[C@@H](O[C@@H]2O[C@H](C)C[C@H](N(C)C)[C@H]2O)[C@](C)(O)C[C@@H](C)CN(C)[C@H](C)[C@@H](O)[C@]1(C)O [AZITHROMYCIN] | 2 (≈ 2.67 µM) | 2 (≈ 2.67 µM) | 64 (≈ 85.4 µM) | 64 (≈ 85.4 µM)
3 | POLYMYXIN B | > 128 | > 128 | 0.5 | 0.5

From ChEMBL document CHEMBL1687805, “Colistin resistance in Acinetobacter baumannii is mediated by complete loss of lipopolysaccharide production” (2010)
